In PubChem BioAssay:
Calls of active or inactive are those of the source.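 Rule for the calls, unless noted: active = viability loss from added drug above about 55%, and viability with drug at most 40%, in both replicates (limit read from the data, passing the limit was not always enough); inconclusive = both conditions met in only one replicate; inactive = neither replicate meets both conditions.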

Key:
[1] = Her2 expression decrease, cell viability multiplex – SKBR3 breast tumor cells, AlphaScreen, ATP viability, primary screen (AID 461;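 active = Her2 level under about 52% in both replicate screens, with viability over 70% of control, limit read from the data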;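 for Her2 level: lower value means less Her2 protein in the cells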;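 for viability: percent of carrier control wells set as 100% viability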); conditions: SKBR3 Her2 protein level, 18-24 h, measured here: SKBR3 viability, ATP luminescence, at 10 µM
[2] = target: Receptor tyrosine-protein kinase erbB-2 (Homo sapiens) (UniProt P04626); assay: as above; conditions: 18-24 h, at 10 µM, stronger effect = lower value
[3] = reduced viability of SK-BR-3 breast cancer cells – cell-based, 24 h, human, pilot screen (AID 572;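 active = viability at or below 10% of carrier control in both of two separate runs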;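 note: compound exposure lasted between 18 and 24 h rather than exactly 24 h; 100% = carrier-treated control wells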); conditions: SK-BR-3 viability, CellTiter-Glo luminescence, at 10 µM, stronger effect = lower value
[4] = HUVEC growth inhibition – cell-based, human, primary screen (AID 575;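 active = viability at or below 30% in both replicate assays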;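 note: 100% = median of untreated cell wells with 0.1% DMSO on each plate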); conditions: HUVEC proliferation, CellTiter-Glo luminescence, 72 h; at 10 µM; stronger effect = lower value
In short: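 Test system: HUVEC primary cells. Quantity: 1250 endothelial cells in each well. Dosing: single-point 10 µM, DMSO 0.1% final. Incubation: 72 h treatment at 37 °C. Measured by: CTG luminescence. Control set: DMSO cell controls and MePR drug controls. Plate: collagen-coated 384-well format.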

[5] = H69AR cell proliferation blockers – human, duplicate replicates, primary screen (AID 580;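 active = viability at or under a set limit in both replicates, limit being median viability minus 3 SD, cut at about 48% in these data, passing the limit was not always enough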;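 note: 100% = mean luminescence of untreated wells and 0% = no signal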); conditions: H69AR lung tumor cells viability, ATP luminescence, 72 h; at 10 µM; stronger effect = lower value
[6] = MRP1 drug-resistance reversers in H69AR cells – cell-based, doxorubicin co-treatment, pilot screen (AID 601); conditions: CellTiter-Glo, 72 h, at 10 µM; for differential viability (reversal): stronger effect = higher value
[7] = yeast transport mutant growth inhibition pilot in 384-well plates, post-Golgi transport modulator project (AID 636; in the data active = inhibition above about 31%); conditions: absorbance 615 nm, about 18 h, stronger effect = higher value
[8] = growth suppression of yeast trafficking mutant, preliminary HTS, modulators of trafficking downstream of Golgi apparatus project, 1536-format plate, OD 615 nm (AID 637; in the data active = inhibition above about 30%); conditions: yeast transport mutant growth, absorbance 615 nm, 18 h; stronger effect = higher value
[9] = H69AR cells + 2 uM doxorubicin, measured here: viability with 2 uM doxorubicin, stronger effect = lower value
[10] = H69AR cells, compound alone cytotoxicity

Receptor tyrosine-protein kinase erbB-2 (Homo sapiens), sequence (P04626 whole entry, looked up): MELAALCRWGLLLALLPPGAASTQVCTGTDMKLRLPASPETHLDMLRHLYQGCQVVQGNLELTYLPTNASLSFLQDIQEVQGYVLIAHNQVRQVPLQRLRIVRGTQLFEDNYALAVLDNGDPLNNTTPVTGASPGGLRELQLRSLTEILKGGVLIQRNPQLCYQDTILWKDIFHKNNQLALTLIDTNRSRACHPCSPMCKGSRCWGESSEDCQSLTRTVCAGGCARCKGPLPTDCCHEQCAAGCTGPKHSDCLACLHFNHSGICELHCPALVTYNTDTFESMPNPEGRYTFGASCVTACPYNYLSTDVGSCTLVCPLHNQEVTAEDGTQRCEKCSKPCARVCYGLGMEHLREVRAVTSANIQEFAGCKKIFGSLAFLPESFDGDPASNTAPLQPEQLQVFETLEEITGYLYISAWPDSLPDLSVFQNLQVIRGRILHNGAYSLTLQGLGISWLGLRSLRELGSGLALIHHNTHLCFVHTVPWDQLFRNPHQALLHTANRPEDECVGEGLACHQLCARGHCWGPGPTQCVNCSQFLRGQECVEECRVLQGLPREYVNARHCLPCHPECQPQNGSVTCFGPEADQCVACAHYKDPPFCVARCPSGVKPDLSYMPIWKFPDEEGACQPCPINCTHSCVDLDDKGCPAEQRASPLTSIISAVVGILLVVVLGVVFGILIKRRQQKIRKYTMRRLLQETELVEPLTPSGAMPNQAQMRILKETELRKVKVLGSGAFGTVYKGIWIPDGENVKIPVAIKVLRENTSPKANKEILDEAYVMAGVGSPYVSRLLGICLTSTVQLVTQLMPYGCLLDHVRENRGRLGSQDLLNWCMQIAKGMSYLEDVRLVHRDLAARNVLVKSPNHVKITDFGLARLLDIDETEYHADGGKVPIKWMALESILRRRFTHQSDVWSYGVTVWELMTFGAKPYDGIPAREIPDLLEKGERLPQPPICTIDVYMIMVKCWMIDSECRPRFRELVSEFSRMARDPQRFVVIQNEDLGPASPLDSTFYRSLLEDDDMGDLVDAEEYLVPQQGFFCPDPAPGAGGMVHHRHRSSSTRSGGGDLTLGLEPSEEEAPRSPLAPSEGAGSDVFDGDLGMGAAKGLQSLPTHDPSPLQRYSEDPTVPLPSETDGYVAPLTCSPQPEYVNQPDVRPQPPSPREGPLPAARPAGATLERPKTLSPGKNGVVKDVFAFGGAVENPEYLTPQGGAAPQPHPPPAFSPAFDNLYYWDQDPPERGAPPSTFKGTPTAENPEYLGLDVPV

Row | SMILES | viability [1] | Her2 level [2] | viability [3] | viability [4] | viability [5] | differential viability (reversal) ([6]; H69AR cells + 2 uM doxorubicin) | viability [6, 9] | viability [6, 10] | inhibition [7] | inhibition [8]
1 | CCOC(=O)c1ccc(NS(=O)(=O)c2cccc3nsnc23)cc1 | 90.5% | 106% (inactive) | 90.5% (inactive) | 113% (inactive) | 95.9% (inactive) | -3.26% (inactive) | 99.1% | 95.9% | 1.2% (inactive) | 2.22% (inactive)
2 | O=S(=O)(NCC(c1cccnc1)N1CCN(c2ccccc2)CC1)c1cc(F)ccc1F (stereo not given) | 98.5% | 87% (inactive) | 98.5% (inactive) | 81.5% (inactive) | 86.4% (inactive) | -8.3% (inactive) | 94.7% | 86.4% | 5.19% (inactive) | 92% (active)
3 | COc1ccc(-n2c(SCC(=O)Nc3ccc(C(=O)O)cc3)nnc2-c2cccs2)cc1 | 112% | 94% (inactive) | 112% (inactive) | 99.4% (inactive) | 109% (inactive) | 15.2% (inactive) | 93.4% | 109% | -1.97% (inactive) | -4.36% (inactive)
4 | Cc1ccc(-c2cc(C(=O)N3CCCC3)no2)cc1 | 93.5% | 106% (inactive) | 93.5% (inactive) | 96% (inactive) | 95.1% (inactive) | 2% (inactive) | 93.1% | 95.1% | -2.11% (inactive) | -5.16% (inactive)
5 | Cc1nc(CNS(=O)(=O)c2cc(C)c(C)cc2C)cs1 | 99% | 89% (inactive) | 99% (inactive) | 121% (inactive) | 94.3% (inactive) | 4.38% (inactive) | 89.9% | 94.3% | -7.57% (inactive) | 1.67% (inactive)
6 | O=C(COc1ccccc1)NCCSCc1ccco1 | 109% | 98.5% (inactive) | 109% (inactive) | 104% (inactive) | 89.3% (inactive) | 9.83% (inactive) | 79.4% | 89.3% | -6.49% (inactive) | -5.67% (inactive)
7 | CCS(=O)(=O)N1CCCC(C(=O)NCc2ccccc2Cl)C1 (stereo not given) | 90% | 110% (inactive) | 90% (inactive) | 99.1% (inactive) | 94.7% (inactive) | 5.79% (inactive) | 88.9% | 94.7% | -7.6% (inactive) | -3.61% (inactive)
8 | COc1ccc(-c2noc(CCCC(=O)O)n2)cc1 | 130% | 91.5% (inactive) | 130% (inactive) | 97.1% (inactive) | 95% (inactive) | 5.04% (inactive) | 89.9% | 95% | -6.4% (inactive) | 5.08% (inactive)
9 | CCc1[nH]nc2c1C(c1ccncc1)C(C#N)=C(N)O2 (stereo not given) | 108% | 112% (inactive) | 108% (inactive) | 106% (inactive) | 95.9% (inactive) | -3.88% (inactive) | 99.8% | 95.9% | -4.46% (inactive) | -4.92% (inactive)
10 | Cc1ccc(S(=O)(=O)N2C(=O)CCC2C(=O)Nc2ccc3c(c2)OCCO3)cc1 (stereo not given) | 109% | 96.5% (inactive) | 109% (inactive) | 93.6% (inactive) | 89.7% (inactive) | -4.12% (inactive) | 93.8% | 89.7% | -1.69% (inactive) | -1.67% (inactive)
11 | Cc1cc(OCC(=O)N2CCCC2)cc(C)c1Cl | 102% | 96% (inactive) | 102% (inactive) | 101% (inactive) | 89.6% (inactive) | 16.1% (inactive) | 73.5% | 89.6% | -6.8% (inactive) | -0.33% (inactive)
12 | CCOc1nc(SCCOc2ccccc2)nc(N(C)C)n1 | 96% | 115% (inactive) | 96% (inactive) | 72.4% (inactive) | 107% (inactive) | 4.17% (inactive) | 102% | 107% | -1.84% (inactive) | -3.5% (inactive)
13 | Cc1ccc(S(=O)(=O)N2CCCC(C(=O)NC3=NCCS3)C2)cc1 (stereo not given) | 97.5% | 78.5% (inactive) | 97.5% (inactive) | 83% (inactive) | 91.8% (inactive) | 6.39% (inactive) | 85.4% | 91.8% | -6.67% (inactive) | 2.62% (inactive)
14 | CCC(=O)N1CCN(CCN=CC2=C(O)CC(C)(C)CC2=O)CC1 | 90.5% | 93.5% (inactive) | 90.5% (inactive) | 79.6% (inactive) | 107% (inactive) | 11.3% (inactive) | 95.2% | 107% | -1.6% (inactive) | -6.77% (inactive)
15 | CN(C)c1nc(N)nc(-c2nc3ccccc3s2)n1 | 73% | 89% (inactive) | 73% (inactive) | 85.1% (inactive) | 91.7% (inactive) | 6.39% (inactive) | 85.3% | 91.7% | -6.62% (inactive) | -1.64% (inactive)
16 | CC1C(c2ccccc2)N(C)CCC12NC(=O)NC2=O (stereo not given) | 89% | 95.5% (inactive) | 89% (inactive) | 96.9% (inactive) | 98.2% (inactive) | 13% (inactive) | 85.2% | 98.2% | -5.33% (inactive) | -9.02% (inactive)

Row | SMILES | viability [1] | Her2 level [2] | viability [3] | viability [4] | viability [5] | differential viability (reversal) ([6]; H69AR cells + 2 uM doxorubicin) | viability [6, 9] | viability [6, 10] | inhibition [7] | inhibition [8]
17 | Cc1ccc(C)c(S(=O)(=O)NCc2cccnc2)c1 | 92% | 87.5% (inactive) | 92% (inactive) | 108% (inactive) | 92.8% (inactive) | 1.22% (inactive) | 91.5% | 92.8% | -5.33% (inactive) | -6.19% (inactive)
18 | COc1ccc(CNc2nc(SCC(=O)NCc3ccco3)nc3ccccc23)cc1 | 80% | 90.5% (inactive) | 80% (inactive) | 84.6% (inactive) | 94.4% (inactive) | 17.6% (inactive) | 76.7% | 94.4% | -3.6% (inactive) | -4.26% (inactive)
19 | CCCCC(CC)C(=O)Nc1ccc(Cl)cn1 (stereo not given) | 103% | 102% (inactive) | 103% (inactive) | 98.3% (inactive) | 94.3% (inactive) | 12.2% (inactive) | 82.1% | 94.3% | -5.47% (inactive) | 1.97% (inactive)
20 | O=C(O)CN1C(=O)CNC1=O | 98% | 93.5% (inactive) | 98% (inactive) | 99.2% (inactive) | 97.6% (inactive) | 2.41% (inactive) | 95.2% | 97.6% | -4.86% (inactive) | 7.21% (inactive)
21 | Cc1cc(N2CCC3(CC2)OCCO3)n2nc(C)c(-c3ccc(Cl)cc3)c2n1 | 84.5% | 84% (inactive) | 84.5% (inactive) | 71.9% (inactive) | 90.9% (inactive) | 12.5% (inactive) | 78.4% | 90.9% | -5.68% (inactive) | 2.38% (inactive)
22 | CCOC(=O)COc1ccc(S(=O)(=O)Nc2ccc3c(c2)OCO3)cc1 | 164% | 113% (inactive) | 164% (inactive) | 10.4% (active) | 91% (inactive) | -1.11% (inactive) | 92.1% | 91% | -4.21% (inactive) | 9.02% (inactive)
23 | CC(NC(=O)c1ccccc1NC(=O)c1ccco1)C(=O)O (stereo not given) | 106% | 68% (inactive) | 106% (inactive) | 89% (inactive) | 86.7% (inactive) | 2.01% (inactive) | 84.7% | 86.7% | -2.63% (inactive) | 2.1% (inactive)
24 | Cc1[nH]n2c(=O)cc(Cc3ccccc3)nc2c1C#N | 97.5% | 80% (inactive) | 97.5% (inactive) | 97.1% (inactive) | 81.5% (inactive) | -10.1% (inactive) | 91.6% | 81.5% | -2.89% (inactive) | -1.45% (inactive)
25 | N#CCc1c(C#N)c(N)nc(N2CCN(S(=O)(=O)c3ccccc3)CC2)c1C#N | 74% | 75.5% (inactive) | 74% (inactive) | 59% (inactive) | 77.6% (inactive) | -13.6% (inactive) | 91.2% | 77.6% | -4.46% (inactive) | 0.16% (inactive)
26 | CCOc1ccc(NCCC(=O)c2ccc3c(c2)OCO3)cc1 | 90% | 84.5% (inactive) | 90% (inactive) | 75.7% (inactive) | 66.1% (inactive) | -13.5% (inactive) | 79.6% | 66.1% | -6.71% (inactive) | -5.5% (inactive)
27 | COc1ccc(OC)c(S(=O)(=O)Nc2ccccc2C(=O)O)c1 | 109% | 100% (inactive) | 109% (inactive) | 98.3% (inactive) | 99% (inactive) | 11.8% (inactive) | 87.2% | 99% | -4.4% (inactive) | 0.16% (inactive)
28 | Cc1ccc(Oc2ccc(-c3nc(N)nc(N)n3)cc2)cc1 | 112% | 82% (inactive) | 112% (inactive) | 76.6% (inactive) | 108% (inactive) | 23.1% (inactive) | 84.8% | 108% | -5.33% (inactive) | 2.1% (inactive)
29 | O=C(CCSc1nccn1Cc1ccccc1)N1CCOCC1 | 107% | 111% (inactive) | 107% (inactive) | 103% (inactive) | 97% (inactive) | 11.1% (inactive) | 86% | 97% | -6.13% (inactive) | -0.65% (inactive)
30 | Nc1ccc(-n2c(N)c(C(=O)NCc3ccc4c(c3)OCO4)c3nc4ccccc4nc32)cc1 | 72.5% | 66.5% (inactive) | 72.5% (inactive) | 64.6% (inactive) | 55.5% (inactive) | -17.4% (inactive) | 72.9% | 55.5% | -1.73% (inactive) | 6.61% (inactive)
31 | O=C(O)CCC1(C(=O)O)OCCc2ccccc21 (stereo not given) | 112% | 83% (inactive) | 112% (inactive) | 107% (inactive) | 97.5% (inactive) | 7.12% (inactive) | 90.3% | 97.5% | -5.54% (inactive) | 2.86% (inactive)
32 | CCn1nc(C)c(NC(=O)c2cc(Br)ccc2Cl)c1C | 84.5% | 78% (inactive) | 84.5% (inactive) | 88.5% (inactive) | 94% (inactive) | 14.3% (inactive) | 79.7% | 94% | -4.42% (inactive) | 3.44% (inactive)
